From PubChem
A selection: hits, their analogues and other compounds. The true share with any hit is near 1.1%.
Furin inhibitor: human furin inhibitors, primary screen, biochemical, fluorescence intensity | purified furin, fluorogenic substrate cleavage | AID 463115, 2010 | inhibition, % at 20 µM or 30 µM | hit rate 0.061% among 220,000 | P09958; in the data active = inhibition above about 25%
hK5 inh: human KLK5 protease inhibitors, primary screen, biochemical, 1536-well. recombinant hK5, fluorogenic AMC substrate cleavage. AID 873, 2007. Kallikrein-5 (Homo sapiens), Q9Y337. inhibition, % at 5 µM. hit rate 0.59% among 210,000;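 active = inhibition of 40% or more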;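 also: 0% = enzyme controls without compound and 100% = no-enzyme blanks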
FXIa inh: human FXIa protease inhibitors, primary screen, biochemical, 1536-well; hit rate 0.14% among 220,000; purified FXIa, Boc-Glu-Ala-Arg-AMC fluorogenic substrate; Coagulation factor XI (Homo sapiens), P03951; AID 798, 2007; inhibition, % at 5 µM;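 active = inhibition of at least 40%; inactive = inhibition below 40%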;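 also: fluorescence of freed AMC excited at 355 nm; 0% = enzyme without compound and 100% = no enzyme blank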
Target sequence (P03951 19-387 limits assumed): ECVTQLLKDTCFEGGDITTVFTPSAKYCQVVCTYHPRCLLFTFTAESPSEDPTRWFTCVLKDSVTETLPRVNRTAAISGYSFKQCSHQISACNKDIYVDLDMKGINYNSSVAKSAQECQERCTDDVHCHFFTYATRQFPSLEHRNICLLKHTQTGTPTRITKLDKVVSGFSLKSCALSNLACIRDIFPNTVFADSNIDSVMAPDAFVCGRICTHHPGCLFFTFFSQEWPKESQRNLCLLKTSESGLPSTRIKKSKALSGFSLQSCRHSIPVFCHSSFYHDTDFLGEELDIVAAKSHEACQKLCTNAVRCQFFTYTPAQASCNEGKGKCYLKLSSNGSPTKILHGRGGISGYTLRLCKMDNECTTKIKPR
Target sequence (P03951 388-625 limits assumed): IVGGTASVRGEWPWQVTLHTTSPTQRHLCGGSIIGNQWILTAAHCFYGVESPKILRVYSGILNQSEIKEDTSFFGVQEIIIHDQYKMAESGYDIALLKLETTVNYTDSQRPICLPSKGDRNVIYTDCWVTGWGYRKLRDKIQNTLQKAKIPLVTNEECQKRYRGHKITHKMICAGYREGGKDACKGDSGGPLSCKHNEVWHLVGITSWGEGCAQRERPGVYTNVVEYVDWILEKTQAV
thrombin 1536: human alpha-thrombin inhibitors, primary screen, counter-screen for coagulation protease inhibitor project, biochemical, 1536-well, fluorogenic AMC substrate; Boc-VPR-AMC fluorogenic substrate cleavage; hit rate 0.26% among 220,000; AID 1046, 2008; inhibition, % at 5 µM;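 active = inhibition at or above 40%; inactive = inhibition below 40%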;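 also: 0% = enzyme with no compound and 100% = wells without enzyme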
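signal = AMC fluorescence, 355/460 nm | material = human alpha-thrombin enzyme | control set = enzyme without compound as high, wells lacking enzyme as low | times = reaction at room temperature | read-out basis = percent inhibition scaled between no-compound controls and no-enzyme blanks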
FXIIa inh 1536: human FXIIa protease inhibitors, primary screen, biochemical, 1536-well; AID 800, 2007; hit rate 0.3% among 220,000; Coagulation factor XII (Homo sapiens), P00748; purified FXIIa, Boc-QGR-AMC fluorogenic substrate, 2 h; inhibition, % at 5 µM; in the data active = inhibition above about 40%;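 also: 0% = enzyme with no compound and 100% = blank without enzyme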
* hit, by the source's call.

Results for OC(CN1C2=NCCN2c2ccccc21)c1ccc(Br)cc1 (stereo not given) ?
Furin inhibitor: -28; hK5 inh: 53*; FXIa inh: 7; thrombin 1536: 12; FXIIa inh 1536: 1

Results for Cc1ccc(S(=O)(=O)N2CCN=C2c2ccccc2)cc1C ?
Furin inhibitor: -18; hK5 inh: 45*; FXIa inh: 22; thrombin 1536: 24; FXIIa inh 1536: 17

What do the screens show for `CCC(CO)[n+]1c(C)cc(/C=C2\Sc3ccccc3N2Cc2ccccc2)cc1C` (stereo not given)?
Furin inhibitor: 29*; hK5 inh: -1; FXIa inh: -4; thrombin 1536: 4; FXIIa inh 1536: 7

What do the screens show for `O=C(CCCCCN1C(=O)CCC1=O)Nc1ccc(Cl)c(C(F)(F)F)c1`?
Furin inhibitor: -17; hK5 inh: -29; FXIa inh: 0; thrombin 1536: -13; FXIIa inh 1536: -7

How did O=C(NCCCn1ccnc1)c1cc2c(s1)CCCCC2 do in these assays?
Furin inhibitor: -11; hK5 inh: -21; FXIa inh: -2; thrombin 1536: -3; FXIIa inh 1536: 10

What do the screens show for `COc1cc(C(=O)N[C@H](C(=O)NC2CCCCCC2)C(C)C)cc(OC)c1OC`?
Furin inhibitor: -21; hK5 inh: 44*; FXIa inh: 8; thrombin 1536: 2; FXIIa inh 1536: 8

Results for Cn1cc(C(=O)NCc2ccc(F)cc2)c(=O)c2cc(S(=O)(=O)N3CCCCC3)ccc21 ?
Furin inhibitor: -10; hK5 inh: -9; FXIa inh: -6; thrombin 1536: 3; FXIIa inh 1536: 0

Results for CCCCc1n[nH]c(=S)n1Cc1ccc(Cl)cc1 ?
Furin inhibitor: -23; hK5 inh: -10; FXIa inh: -3; thrombin 1536: -13; FXIIa inh 1536: 0

Results for COc1ccccc1-c1nnc(NC(=O)C(C)SC2=NCCS2)s1 (stereo not given) ?
Furin inhibitor: -24; hK5 inh: 53*; FXIa inh: 4; thrombin 1536: 15; FXIIa inh 1536: 6

How did Cc1ccc(C(=O)C[n+]2ccc(-c3nnc4n3CCC4)cc2)cc1 do in these assays?
Furin inhibitor: -16; hK5 inh: -8; FXIa inh: 6; thrombin 1536: -7; FXIIa inh 1536: 12

How did CCOCC(O)CNc1ccccc1 (stereo not given) do in these assays?
Furin inhibitor: -14; hK5 inh: -1; FXIa inh: 7; thrombin 1536: 1; FXIIa inh 1536: 10

How did O=C(c1cccs1)n1nc(-c2cccnc2)nc1NCc1ccco1 do in these assays?
Furin inhibitor: -16; hK5 inh: -6; FXIa inh: 17; thrombin 1536: 83*; FXIIa inh 1536: 12

Results for COc1cc(CNC(C)(C)CO)ccc1OCC(=O)Nc1ccc(Br)cc1 ?
Furin inhibitor: -20; hK5 inh: 42*; FXIa inh: -7; thrombin 1536: 3; FXIIa inh 1536: 9

How did CC(=O)N1C=Cc2c(c(C)c3c([nH]c4ccccc43)c2C)C1 do in these assays?
Furin inhibitor: -10; hK5 inh: 1; FXIa inh: -2; thrombin 1536: 2; FXIIa inh 1536: 5

How did CCOC(=O)N1CCN(S(=O)(=O)c2ccc(Br)s2)CC1 do in these assays?
Furin inhibitor: -15; hK5 inh: 7; FXIa inh: 6; thrombin 1536: 3; FXIIa inh 1536: 16

What do the screens show for `CC(C)CNC(=O)CN(C1CCCCC1)S(C)(=O)=O`?
Furin inhibitor: -21; hK5 inh: 52*; FXIa inh: 3; thrombin 1536: 24; FXIIa inh 1536: 10

What do the screens show for `O=c1[nH]c2ccccc2nc1-c1ccc(Cl)cc1`?
Furin inhibitor: 4; hK5 inh: 3; FXIa inh: 5; thrombin 1536: 4; FXIIa inh 1536: 10

How did CC(=O)N1CCC(N(CCN2CCOCC2)C(=S)Nc2cc(C)ccc2C)CC1 do in these assays?
Furin inhibitor: -2; hK5 inh: 51*; FXIa inh: 19; thrombin 1536: 23; FXIIa inh 1536: 17

How did COc1cc(N)c(Cl)cc1NC(=O)c1ccccc1 do in these assays?
Furin inhibitor: 5; hK5 inh: 1; FXIa inh: -2; thrombin 1536: -5; FXIIa inh 1536: 10
